Assay results reported in ChEMBL document CHEMBL1165969, “Synthesis and cytotoxicity of novel indirubin-5-carboxamides” (Bioorg Med Chem, 2010).
pIC50: −log10 of the molar value.

Legend:
[1] = molecular target: Serine/threonine-protein kinase Chk1 (Homo sapiens) (UniProt O14757); assay: Inhibition of CHK1 assessed as residual activity at 10 uM after 80 mins by microplate scintillation counting
[2] = molecular target: Focal adhesion kinase 1 (Homo sapiens) (UniProt Q05397); assay: Inhibition of FAK assessed as residual activity at 1 uM after 80 mins by microplate scintillation counting
[3] = molecular target: Insulin-like growth factor 1 receptor (Homo sapiens) (UniProt P08069); assay: Inhibition of IGF1R assessed as residual activity at 1 uM after 80 mins by microplate scintillation counting
[4] = molecular target: Proto-oncogene tyrosine-protein kinase receptor Ret (Homo sapiens) (UniProt P07949); assay: Inhibition of RET assessed as residual activity at 1 uM after 80 mins by microplate scintillation counting
Outline: (§1)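 Kinase profiling was outsourced to a contract laboratory as a panel of 30 protein kinases. Each compound was tested at two concentrations, and residual kinase activity was recorded.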

[5] = molecular target: RAF proto-oncogene serine/threonine-protein kinase (Homo sapiens) (UniProt P04049); assay: Inhibition of RAF1 assessed as residual activity at 1 uM after 80 mins by microplate scintillation counting; outline: as §1
[6] = molecular target: Vascular endothelial growth factor receptor 2 (Homo sapiens) (UniProt P35968); assay: Inhibition of VEGFR2 assessed as residual activity at 10 uM after 80 mins by microplate scintillation counting; outline: as §1
[7] = molecular target: Platelet-derived growth factor receptor alpha (Homo sapiens) (UniProt P16234); assay: Inhibition of PDGFRalpha assessed as residual activity at 1 uM after 80 mins by microplate scintillation counting
[8] = molecular target: RAF proto-oncogene serine/threonine-protein kinase (Homo sapiens) (UniProt P04049); assay: Inhibition of RAF1 assessed as residual activity at 10 uM after 80 mins by microplate scintillation counting; outline: as §1
[9] = molecular target: Tyrosine-protein kinase Fgr (Homo sapiens) (UniProt P09769); assay: Inhibition of FGR assessed as residual activity at 1 uM after 80 mins by microplate scintillation counting
[10] = molecular target: Aurora kinase A (Homo sapiens) (UniProt O14965); assay: Inhibition of Aurora A assessed as residual activity at 1 uM after 80 mins by microplate scintillation counting
[11] = molecular target: Proto-oncogene tyrosine-protein kinase Src (Homo sapiens) (UniProt P12931); assay: Inhibition of SRC assessed as residual activity at 1 uM after 80 mins by microplate scintillation counting; outline: as §1
[12] = molecular target: Aurora kinase B (Homo sapiens) (UniProt Q96GD4); assay: Inhibition of Aurora B assessed as residual activity at 10 uM after 80 mins by microplate scintillation counting
[13] = molecular target: Serine/threonine-protein kinase Chk2 (Homo sapiens) (UniProt O96017); assay: Inhibition of CHK2 assessed as residual activity at 1 uM after 80 mins by microplate scintillation counting
[14] = molecular target: Fibroblast growth factor receptor 1 (Homo sapiens) (UniProt P11362); assay: Inhibition of FGFR1 assessed as residual activity at 10 uM after 80 mins by microplate scintillation counting
[15] = molecular target: Ribosomal protein S6 kinase beta-1 (Homo sapiens) (UniProt P23443); assay: Inhibition of p70S6K1 assessed as residual activity at 1 uM after 80 mins by microplate scintillation counting; outline: as §1
[16] = molecular target: Aurora kinase C (Homo sapiens) (UniProt Q9UQB9); assay: Inhibition of Aurora C assessed as residual activity at 1 uM after 80 mins by microplate scintillation counting
[17] = molecular target: Epidermal growth factor receptor (Homo sapiens) (UniProt P00533); assay: Inhibition of EGFR assessed as residual activity at 1 uM after 80 mins by microplate scintillation counting
[18] = molecular target: Proto-oncogene tyrosine-protein kinase Src (Homo sapiens) (UniProt P12931); assay: Inhibition of SRC assessed as residual activity at 10 uM after 80 mins by microplate scintillation counting; outline: as §1
[19] = molecular target: T1, Cyclin-dependent kinase 4/cyclin D1 (Homo sapiens) (UniProt P11802+P24385); assay: Inhibition of CDK4/Cyclin D1 assessed as residual activity at 10 uM after 80 mins by microplate scintillation counting; assay type: protein-complex assay
[20] = Antiproliferative activity against human LXFL 529L cells after 3 days by sulforhodamine B assay; assay type: functional, cell-based; conditions: Homo sapiens, LXFL 529L, 72 h
Outline: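 Cells kept at 37 °C in humidified 5% CO2 in RPMI 1640 with 10% heat-inactivated FBS, penicillin (100 units/mL) and streptomycin, and checked for mycoplasma. Seeded, grown 24 h, then exposed to drug for 3 days in serum-containing medium. Fixed with 50% TCA solution for 1 h at 4 °C, stained with 0.4% SRB, dye eluted in 10 mM Tris pH 10.5, read at 570 nm. Growth expressed as % T/C; IC50 derived.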

[21] = molecular target: T1, Cyclin-dependent kinase 4/cyclin D1 (Homo sapiens); assay: Inhibition of CDK4/Cyclin D1 assessed as residual activity at 1 uM after 80 mins by microplate scintillation counting; assay type: protein-complex assay
[22] = molecular target: Muscle, skeletal receptor tyrosine-protein kinase (Homo sapiens) (UniProt O15146); assay: Inhibition of MUSK assessed as residual activity at 1 uM after 80 mins by microplate scintillation counting
[23] = molecular target: Tyrosine-protein kinase JAK2 (Homo sapiens) (UniProt O60674); assay: Inhibition of JAK2 assessed as residual activity at 1 uM after 80 mins by microplate scintillation counting
[24] = molecular target: Aurora kinase C (Homo sapiens) (UniProt Q9UQB9); assay: Inhibition of Aurora C assessed as residual activity at 10 uM after 80 mins by microplate scintillation counting
[25] = molecular target: Receptor-type tyrosine-protein kinase FLT3 (Homo sapiens) (UniProt P36888); assay: Inhibition of FLT3 assessed as residual activity at 10 uM after 80 mins by microplate scintillation counting

RAF proto-oncogene serine/threonine-protein kinase (Homo sapiens), sequence (P04049 whole entry): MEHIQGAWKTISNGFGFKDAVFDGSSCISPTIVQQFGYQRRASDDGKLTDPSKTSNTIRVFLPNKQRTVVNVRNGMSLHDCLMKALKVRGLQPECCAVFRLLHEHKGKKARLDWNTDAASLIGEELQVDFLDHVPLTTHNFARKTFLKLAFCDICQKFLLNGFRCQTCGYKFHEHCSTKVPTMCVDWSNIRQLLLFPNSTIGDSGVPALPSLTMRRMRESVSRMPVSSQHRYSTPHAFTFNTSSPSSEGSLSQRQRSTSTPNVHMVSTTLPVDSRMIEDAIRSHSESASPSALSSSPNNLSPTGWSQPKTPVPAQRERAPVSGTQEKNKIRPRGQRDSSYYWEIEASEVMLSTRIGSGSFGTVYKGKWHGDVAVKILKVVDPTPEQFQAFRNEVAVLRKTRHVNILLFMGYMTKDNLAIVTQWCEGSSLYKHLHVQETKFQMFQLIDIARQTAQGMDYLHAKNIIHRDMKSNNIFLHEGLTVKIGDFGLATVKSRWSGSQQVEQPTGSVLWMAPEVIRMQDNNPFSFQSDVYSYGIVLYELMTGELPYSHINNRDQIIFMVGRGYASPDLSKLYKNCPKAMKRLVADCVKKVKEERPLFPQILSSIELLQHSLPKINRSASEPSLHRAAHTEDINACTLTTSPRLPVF
Proto-oncogene tyrosine-protein kinase Src (Homo sapiens), sequence (P12931 2-536 limits assumed): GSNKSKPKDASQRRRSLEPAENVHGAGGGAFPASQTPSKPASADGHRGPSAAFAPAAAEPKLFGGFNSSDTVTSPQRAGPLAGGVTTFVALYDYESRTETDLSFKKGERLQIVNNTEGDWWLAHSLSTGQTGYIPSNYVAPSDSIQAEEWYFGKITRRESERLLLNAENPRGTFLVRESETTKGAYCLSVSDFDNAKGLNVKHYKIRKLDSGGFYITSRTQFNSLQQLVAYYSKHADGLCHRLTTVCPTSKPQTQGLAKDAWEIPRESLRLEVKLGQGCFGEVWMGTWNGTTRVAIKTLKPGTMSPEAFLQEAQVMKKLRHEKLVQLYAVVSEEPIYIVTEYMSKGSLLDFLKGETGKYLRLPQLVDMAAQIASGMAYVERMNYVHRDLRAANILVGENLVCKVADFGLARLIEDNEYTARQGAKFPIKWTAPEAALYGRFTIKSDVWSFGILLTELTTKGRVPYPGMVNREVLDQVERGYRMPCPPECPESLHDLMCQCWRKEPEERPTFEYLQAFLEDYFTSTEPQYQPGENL
Aurora kinase C (Homo sapiens), sequence (Q9UQB9 whole entry): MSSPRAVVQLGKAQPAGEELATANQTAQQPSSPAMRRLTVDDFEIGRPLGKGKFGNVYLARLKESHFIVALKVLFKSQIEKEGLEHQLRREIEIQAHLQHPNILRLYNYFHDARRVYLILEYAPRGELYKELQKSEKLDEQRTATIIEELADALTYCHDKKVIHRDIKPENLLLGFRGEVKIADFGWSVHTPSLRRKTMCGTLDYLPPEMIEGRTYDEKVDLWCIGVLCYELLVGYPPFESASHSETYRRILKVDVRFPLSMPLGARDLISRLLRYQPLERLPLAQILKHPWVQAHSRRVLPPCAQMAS
Fibroblast growth factor receptor 1 (Homo sapiens), sequence (P11362 22-822 limits assumed): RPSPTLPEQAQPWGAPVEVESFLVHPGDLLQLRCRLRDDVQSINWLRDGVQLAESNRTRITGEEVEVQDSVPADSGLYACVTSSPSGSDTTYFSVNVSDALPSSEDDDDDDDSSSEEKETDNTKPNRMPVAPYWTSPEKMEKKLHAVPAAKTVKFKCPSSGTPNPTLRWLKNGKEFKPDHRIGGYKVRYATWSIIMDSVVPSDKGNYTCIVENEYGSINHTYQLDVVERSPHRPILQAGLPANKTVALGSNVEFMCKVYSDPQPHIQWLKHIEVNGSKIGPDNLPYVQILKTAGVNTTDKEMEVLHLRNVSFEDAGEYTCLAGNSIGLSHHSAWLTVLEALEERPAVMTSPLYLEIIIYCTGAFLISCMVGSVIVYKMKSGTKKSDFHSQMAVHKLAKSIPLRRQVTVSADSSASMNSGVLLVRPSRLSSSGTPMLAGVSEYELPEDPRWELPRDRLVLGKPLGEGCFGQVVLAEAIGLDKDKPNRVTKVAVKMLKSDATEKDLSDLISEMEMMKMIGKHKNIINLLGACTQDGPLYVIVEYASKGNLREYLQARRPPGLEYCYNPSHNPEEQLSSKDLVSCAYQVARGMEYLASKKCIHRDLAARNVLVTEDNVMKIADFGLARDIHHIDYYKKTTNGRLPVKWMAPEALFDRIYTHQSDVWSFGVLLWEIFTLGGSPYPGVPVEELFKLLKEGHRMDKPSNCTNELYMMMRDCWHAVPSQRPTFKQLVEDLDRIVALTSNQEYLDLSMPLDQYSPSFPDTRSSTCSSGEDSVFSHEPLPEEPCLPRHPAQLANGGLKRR
Platelet-derived growth factor receptor alpha (Homo sapiens), sequence (P16234 whole entry): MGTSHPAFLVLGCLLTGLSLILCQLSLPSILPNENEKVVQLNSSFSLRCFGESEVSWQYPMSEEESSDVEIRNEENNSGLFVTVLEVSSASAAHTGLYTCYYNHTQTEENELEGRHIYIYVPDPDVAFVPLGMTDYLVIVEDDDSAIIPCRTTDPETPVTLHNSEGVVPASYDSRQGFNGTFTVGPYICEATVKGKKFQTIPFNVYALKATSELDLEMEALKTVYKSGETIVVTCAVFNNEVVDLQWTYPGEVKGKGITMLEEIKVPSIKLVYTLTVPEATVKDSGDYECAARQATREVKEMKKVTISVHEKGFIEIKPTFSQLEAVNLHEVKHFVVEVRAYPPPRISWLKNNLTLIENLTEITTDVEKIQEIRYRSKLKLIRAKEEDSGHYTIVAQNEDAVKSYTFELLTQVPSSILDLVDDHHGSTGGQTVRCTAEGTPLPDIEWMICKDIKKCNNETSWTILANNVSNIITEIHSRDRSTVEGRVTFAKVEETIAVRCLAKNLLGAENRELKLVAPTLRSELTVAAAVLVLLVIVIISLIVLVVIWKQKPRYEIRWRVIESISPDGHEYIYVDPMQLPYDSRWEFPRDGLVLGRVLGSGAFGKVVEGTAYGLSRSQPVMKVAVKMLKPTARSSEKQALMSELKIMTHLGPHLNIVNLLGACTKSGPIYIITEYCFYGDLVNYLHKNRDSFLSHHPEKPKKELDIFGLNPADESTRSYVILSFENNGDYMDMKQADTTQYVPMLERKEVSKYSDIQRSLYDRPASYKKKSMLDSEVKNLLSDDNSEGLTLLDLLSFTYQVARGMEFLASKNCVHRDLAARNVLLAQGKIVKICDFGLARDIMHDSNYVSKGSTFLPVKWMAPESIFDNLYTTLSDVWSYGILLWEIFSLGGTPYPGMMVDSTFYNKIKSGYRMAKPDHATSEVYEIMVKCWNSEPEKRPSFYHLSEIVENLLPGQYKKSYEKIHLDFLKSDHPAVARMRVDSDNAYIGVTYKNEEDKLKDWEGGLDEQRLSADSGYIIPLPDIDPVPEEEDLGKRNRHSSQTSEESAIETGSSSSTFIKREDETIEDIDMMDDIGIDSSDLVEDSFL
Serine/threonine-protein kinase Chk2 (Homo sapiens), sequence (O96017 whole entry): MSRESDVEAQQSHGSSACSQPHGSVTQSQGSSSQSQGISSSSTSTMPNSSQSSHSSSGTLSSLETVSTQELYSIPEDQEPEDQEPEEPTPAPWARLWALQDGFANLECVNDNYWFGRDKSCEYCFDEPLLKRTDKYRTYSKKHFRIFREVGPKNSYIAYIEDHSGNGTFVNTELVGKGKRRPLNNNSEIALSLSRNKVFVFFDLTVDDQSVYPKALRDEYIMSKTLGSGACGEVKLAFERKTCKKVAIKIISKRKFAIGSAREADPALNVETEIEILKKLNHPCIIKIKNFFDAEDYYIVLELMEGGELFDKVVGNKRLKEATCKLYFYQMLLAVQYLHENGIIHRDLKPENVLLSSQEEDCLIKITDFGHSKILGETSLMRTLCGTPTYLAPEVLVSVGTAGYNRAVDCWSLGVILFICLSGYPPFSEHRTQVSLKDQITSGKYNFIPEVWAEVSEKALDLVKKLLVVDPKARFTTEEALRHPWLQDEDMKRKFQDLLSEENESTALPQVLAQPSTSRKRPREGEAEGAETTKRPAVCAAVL
Ribosomal protein S6 kinase beta-1 (Homo sapiens), sequence (P23443 whole entry, looked up): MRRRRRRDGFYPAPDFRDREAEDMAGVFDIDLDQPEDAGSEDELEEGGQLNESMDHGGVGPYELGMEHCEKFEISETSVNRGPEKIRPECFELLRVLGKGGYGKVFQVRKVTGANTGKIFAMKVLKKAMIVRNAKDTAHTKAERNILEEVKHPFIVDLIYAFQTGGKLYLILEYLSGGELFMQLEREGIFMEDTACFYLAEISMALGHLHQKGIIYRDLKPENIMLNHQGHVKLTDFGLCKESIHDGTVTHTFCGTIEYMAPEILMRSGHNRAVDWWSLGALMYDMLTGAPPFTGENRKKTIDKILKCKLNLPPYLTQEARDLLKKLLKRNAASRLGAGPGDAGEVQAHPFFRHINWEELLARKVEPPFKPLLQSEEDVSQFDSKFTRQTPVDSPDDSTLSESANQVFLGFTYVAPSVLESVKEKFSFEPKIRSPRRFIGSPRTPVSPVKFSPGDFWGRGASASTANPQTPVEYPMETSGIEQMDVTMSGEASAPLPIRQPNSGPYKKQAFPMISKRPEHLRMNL
Aurora kinase A (Homo sapiens), sequence (O14965 whole entry): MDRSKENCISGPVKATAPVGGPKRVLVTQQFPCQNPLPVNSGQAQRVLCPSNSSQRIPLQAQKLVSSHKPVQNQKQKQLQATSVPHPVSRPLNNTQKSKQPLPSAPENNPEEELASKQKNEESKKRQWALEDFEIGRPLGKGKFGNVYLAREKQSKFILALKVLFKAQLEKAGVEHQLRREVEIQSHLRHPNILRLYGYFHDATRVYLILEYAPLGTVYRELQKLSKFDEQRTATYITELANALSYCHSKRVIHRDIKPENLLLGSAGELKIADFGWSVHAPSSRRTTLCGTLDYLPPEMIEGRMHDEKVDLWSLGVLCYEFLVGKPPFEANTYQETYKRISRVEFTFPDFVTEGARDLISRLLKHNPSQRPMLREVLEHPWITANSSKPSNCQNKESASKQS

Structure (SMILES): CN1CCN(c2ccc(NC(=O)c3ccc4c(c3)/C(=C3/Nc5ccccc5C3=O)C(=O)N4)cc2)CC1
- Activity [1]: 45%
- Activity [2]: 103%
- Activity [3]: 102%
- Activity [4]: 78%
- Activity [5]: 94%
- Activity [6]: 65%
- Activity [7]: 94%
- Activity [8]: 53%
- Activity [9]: 99%
- Activity [10]: 86%
- Activity [11]: 132%
- Activity [12]: 73%
- Activity [13]: 90%
- Activity [14]: 83%
- Activity [15]: 94%
- Activity [16]: 83%
- Activity [17]: 99%
- Activity [18]: 271%
- Activity [19]: 18%
- pIC50 [20]: 6.27
- Activity [21]: 64%
- Activity [22]: 81%
- Activity [23]: 95%
- Activity [24]: 92%
- Activity [25]: 11%
